Data: ChEMBL document CHEMBL4028818, “Tricyclic 4,4-dimethyl-3,4-dihydrochromeno[3,4-d]imidazole derivatives as microsomal prostaglandin E2 synthase-1 (mPGES-1) inhibitors: SAR and in vivo efficacy in hyperalgesia pain model” (Bioorg Med Chem Lett, 2017)

How the values were obtained:
Prostaglandin E synthase = target: T1, Prostaglandin E synthase (Homo sapiens, UniProt O14684); test: Inhibition of recombinant human mPGES-1 expressed in CHO cells assessed as reduction in PGE2 formation using PGH2 a substrate preincubated for 10 mins followed by substrate addition measured after 1 min; assay type: cell-based
T1 sequence (O14684 whole entry): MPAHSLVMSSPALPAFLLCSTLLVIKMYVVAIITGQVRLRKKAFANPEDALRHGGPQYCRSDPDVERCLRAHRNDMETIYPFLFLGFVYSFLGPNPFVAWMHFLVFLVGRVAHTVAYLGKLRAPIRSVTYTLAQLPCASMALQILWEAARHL
In short: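 mPGES-1 enzyme inhibition. % inhibition values are means of two experiments in duplicate. IC50 values were derived from graphs of at least two experiments in duplicate.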

[1] = target: T2, Prostaglandin G/H synthase 2 (Homo sapiens, UniProt P35354); test: Inhibition of recombinant human N-terminal His-tagged COX2 expressed in baculovirus infected Sf21 insect cells assessed as decrease in PGE2 release using arachidonic acid as substrate preincubated for 15 mins followed by arachidonic acid addition measured after 5 mins
T2 sequence (P35354 whole entry): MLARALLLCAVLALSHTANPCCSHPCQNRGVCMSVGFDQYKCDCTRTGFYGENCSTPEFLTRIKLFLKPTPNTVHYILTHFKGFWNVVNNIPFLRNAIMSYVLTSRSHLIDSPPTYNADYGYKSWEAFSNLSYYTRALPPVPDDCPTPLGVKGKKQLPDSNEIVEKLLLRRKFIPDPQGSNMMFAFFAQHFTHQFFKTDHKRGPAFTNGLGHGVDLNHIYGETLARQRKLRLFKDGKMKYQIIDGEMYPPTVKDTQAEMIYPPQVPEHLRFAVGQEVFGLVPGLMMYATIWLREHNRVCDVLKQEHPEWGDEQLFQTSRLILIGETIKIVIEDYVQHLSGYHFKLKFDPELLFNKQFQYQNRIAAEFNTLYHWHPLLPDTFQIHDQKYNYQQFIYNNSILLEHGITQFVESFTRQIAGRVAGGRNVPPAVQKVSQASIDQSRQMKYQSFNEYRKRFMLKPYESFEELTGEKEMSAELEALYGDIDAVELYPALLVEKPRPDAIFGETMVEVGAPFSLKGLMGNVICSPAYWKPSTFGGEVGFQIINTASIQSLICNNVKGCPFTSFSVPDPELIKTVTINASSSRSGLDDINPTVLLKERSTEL

[2] = Metabolic stability in human liver microsomes assessed as parent compound remaining at 1 uM after 60 mins in presence of NADPH by LC/MS/MS analysis; assay type: ADME, microsome; details: read-out: Stability
In short: (§1)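 Compound at 1.0 µM was incubated with liver microsomes (1.0 mg/mL protein) at 37 °C for 60 min. Samples were analysed by LC/MS/MS as % parent remaining. Run in triplicate.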

[3] = Metabolic stability in rat liver microsomes assessed as parent compound remaining at 1 uM after 60 mins in presence of NADPH by LC/MS/MS analysis; assay type: ADME, microsome; details: read-out: Stability; in short: as §1
[4] = Metabolic stability in Guinea pig liver microsomes assessed as parent compound remaining at 1 uM after 60 mins in presence of NADPH by LC/MS/MS analysis; assay type: ADME, Cavia porcellus, microsome; details: read-out: Stability; in short: as §1
CYP3A4 = CYP3A4 (Homo sapiens, UniProt P08684); test: Inhibition of CYP3A4 in human liver microsomes at 10 uM measured after 20 mins in presence of NADPH by LC/MS/MS analysis relative to control; assay type: ADME
Sequence of CYP3A4 (P08684 whole entry, canonical isoform): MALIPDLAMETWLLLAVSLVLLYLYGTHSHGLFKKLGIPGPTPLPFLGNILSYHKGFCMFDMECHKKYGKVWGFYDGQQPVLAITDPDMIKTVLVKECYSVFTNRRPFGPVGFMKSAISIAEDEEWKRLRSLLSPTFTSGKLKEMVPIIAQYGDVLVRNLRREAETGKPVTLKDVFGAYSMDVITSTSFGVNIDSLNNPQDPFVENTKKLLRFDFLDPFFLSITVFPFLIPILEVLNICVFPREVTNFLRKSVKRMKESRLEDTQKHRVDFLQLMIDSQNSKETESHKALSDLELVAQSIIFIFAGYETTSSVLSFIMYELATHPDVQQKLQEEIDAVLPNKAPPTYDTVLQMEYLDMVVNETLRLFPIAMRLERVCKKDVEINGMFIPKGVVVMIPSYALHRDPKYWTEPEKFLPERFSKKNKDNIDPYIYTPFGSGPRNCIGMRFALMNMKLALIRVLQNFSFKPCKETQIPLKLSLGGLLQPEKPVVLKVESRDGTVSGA
In short: (§2)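 CYP isoforms 1A2, 2D6, 3A4, 2C9 and 2C19 were tested at 1 and 10 µM. Results are % inhibition compared with a no-inhibitor control, run in triplicate.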

CYP2C9 = CYP2C9 (Homo sapiens, UniProt P11712); test: Inhibition of CYP2C9 in human liver microsomes at 10 uM measured after 20 mins in presence of NADPH by LC/MS/MS analysis relative to control; assay type: ADME; in short: as §2
Sequence of CYP2C9 (P11712 whole entry): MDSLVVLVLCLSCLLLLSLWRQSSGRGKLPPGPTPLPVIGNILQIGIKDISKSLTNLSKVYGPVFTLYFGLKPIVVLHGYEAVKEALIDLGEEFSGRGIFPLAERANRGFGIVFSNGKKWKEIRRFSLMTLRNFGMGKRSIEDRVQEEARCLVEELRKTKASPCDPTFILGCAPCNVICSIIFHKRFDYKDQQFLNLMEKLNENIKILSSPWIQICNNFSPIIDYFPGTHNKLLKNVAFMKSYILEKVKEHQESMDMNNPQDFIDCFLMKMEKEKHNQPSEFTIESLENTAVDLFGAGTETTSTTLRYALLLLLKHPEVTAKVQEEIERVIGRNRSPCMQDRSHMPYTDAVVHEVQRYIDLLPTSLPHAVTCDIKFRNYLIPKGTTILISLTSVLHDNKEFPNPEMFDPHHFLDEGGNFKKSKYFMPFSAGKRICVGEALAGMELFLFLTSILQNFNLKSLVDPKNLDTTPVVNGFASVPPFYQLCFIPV

[5] = Protein binding in human plasma at 10 uM after 5 to 10 mins by LC-MS/SM analsysis; assay type: ADME, cell-free; details: read-out: PPB
In short: (§3)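 Plasma protein binding was measured by equilibrium dialysis at 10 µM compound.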

[6] = Protein binding in Guinea pig plasma at 10 uM after 5 to 10 mins by LC-MS/SM analysis; assay type: ADME, cell-free, Cavia porcellus; details: read-out: PPB; in short: as §3
[7] = Half life in Sprague-Dawley rat at 5 mg/kg, iv administered as single bolus dose; assay type: ADME, organism-based; details: in vivo
In short: (§4)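 Male Sprague-Dawley rats were dosed i.v. in a vehicle of 20% NMP + 20% ethanol + 60% PEG 200. T1/2, CL and Vz were derived. Values are mean ± SD, n = 3.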

[8] = Clearance in Sprague-Dawley rat at 5 mg/kg, iv administered as single bolus dose; assay type: ADME, organism-based; details: in vivo; in short: as §4
[9] = Apparent volume of distribution in Sprague-Dawley rat at 5 mg/kg, iv administered as single bolus dose; assay type: ADME, organism-based; details: in vivo, read-out: Vz; in short: as §4
[10] = Cmax in Sprague-Dawley rat at 10 mg/kg, po; assay type: ADME, organism-based; parameters: dose 10 mg/kg, route oral; details: in vivo
In short: (§5)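 Male Sprague-Dawley rats were dosed orally as a 0.5% methylcellulose suspension. Cmax, AUC0-24, Tmax, T1/2 and %F were determined. Values are mean ± SD, n = 3.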

[11] = AUC (0 to 24 hrs) in Sprague-Dawley rat at 10 mg/kg, po; assay type: ADME, organism-based; parameters: dose 10 mg/kg, time < 24 hr, route oral; details: in vivo; in short: as §5
[12] = Tmax in Sprague-Dawley rat at 10 mg/kg, po; assay type: ADME, organism-based; details: in vivo; in short: as §5
[13] = Oral bioavailability in Sprague-Dawley rat at 10 mg/kg; assay type: ADME, organism-based; details: in vivo; in short: as §5
Cytochrome P450 2C19 = Cytochrome P450 2C19 (Homo sapiens, UniProt P33261); test: Inhibition of CYP2C19 in human liver microsomes at 1 uM measured after 40 mins in presence of NADPH by LC/MS/MS analysis; assay type: ADME; in short: as §2
Sequence of Cytochrome P450 2C19 (P33261 whole entry): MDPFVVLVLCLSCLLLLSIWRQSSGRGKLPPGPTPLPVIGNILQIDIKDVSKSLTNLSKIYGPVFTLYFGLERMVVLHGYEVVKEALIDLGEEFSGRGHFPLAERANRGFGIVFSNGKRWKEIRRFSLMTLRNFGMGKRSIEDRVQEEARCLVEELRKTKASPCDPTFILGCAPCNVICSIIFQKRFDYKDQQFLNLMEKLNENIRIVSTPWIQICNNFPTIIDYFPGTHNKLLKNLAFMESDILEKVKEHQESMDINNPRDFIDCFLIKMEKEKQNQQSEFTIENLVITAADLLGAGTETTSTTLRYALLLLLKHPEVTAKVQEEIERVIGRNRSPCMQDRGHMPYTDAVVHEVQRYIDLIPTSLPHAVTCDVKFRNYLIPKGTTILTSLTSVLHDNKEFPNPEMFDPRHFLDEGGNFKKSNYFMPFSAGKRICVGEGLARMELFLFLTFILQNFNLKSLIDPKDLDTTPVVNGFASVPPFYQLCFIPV

CYP2C19 = CYP2C19 (Homo sapiens, UniProt P33261); test: Inhibition of CYP2C19 in human liver microsomes at 10 uM measured after 40 mins in presence of NADPH by LC/MS/MS analysis relative to control; assay type: ADME; in short: as §2
Sequence of CYP2C19 (P33261 whole entry): as above

Cytochrome P450 2D6 = Cytochrome P450 2D6 (Homo sapiens, UniProt P10635); test: Inhibition of CYP2D6 in human liver microsomes at 1 uM measured after 20 mins in presence of NADPH by LC/MS/MS analysis; assay type: ADME; in short: as §2
Sequence of Cytochrome P450 2D6 (P10635 whole entry): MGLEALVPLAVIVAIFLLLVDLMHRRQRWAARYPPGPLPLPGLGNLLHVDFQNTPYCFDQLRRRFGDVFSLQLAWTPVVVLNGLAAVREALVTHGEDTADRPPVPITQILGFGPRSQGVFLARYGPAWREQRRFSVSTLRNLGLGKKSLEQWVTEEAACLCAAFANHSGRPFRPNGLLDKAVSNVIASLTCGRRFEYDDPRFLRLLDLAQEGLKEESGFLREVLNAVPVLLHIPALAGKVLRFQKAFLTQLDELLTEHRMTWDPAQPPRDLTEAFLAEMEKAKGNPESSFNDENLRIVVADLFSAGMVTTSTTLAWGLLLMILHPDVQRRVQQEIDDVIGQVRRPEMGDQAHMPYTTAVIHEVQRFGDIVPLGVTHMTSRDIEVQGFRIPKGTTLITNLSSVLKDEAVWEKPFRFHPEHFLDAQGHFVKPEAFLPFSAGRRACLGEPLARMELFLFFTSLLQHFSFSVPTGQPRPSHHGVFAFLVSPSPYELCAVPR

Cytochrome P450 3A4 = Cytochrome P450 3A4 (Homo sapiens, UniProt P08684); test: Inhibition of CYP3A4 in human liver microsomes at 1 uM measured after 20 mins in presence of NADPH by LC/MS/MS analysis; assay type: ADME; in short: as §2
Sequence of Cytochrome P450 3A4 (P08684 whole entry): as the sequence (P08684 whole entry, canonical isoform) above

Cytochrome P450 2C9 = Cytochrome P450 2C9 (Homo sapiens, UniProt P11712); test: Inhibition of CYP2C9 in human liver microsomes at 1 uM measured after 20 mins in presence of NADPH by LC/MS/MS analysis; assay type: ADME; in short: as §2
Sequence of Cytochrome P450 2C9 (P11712 whole entry): as the sequence (P11712 whole entry) above

IC50 (Prostaglandin E synthase) | IC50 [1] | remaining at 1 h, 1 µM [2] | remaining at 1 h, 1 µM [3] | remaining at 1 h, 1 µM [4] | inhibition at 20 min, 10 µM (CYP3A4) | inhibition at 20 min, 10 µM (CYP2C9) | fraction unbound at 10 µM [5] | fraction unbound at 10 µM [6] | half-life [7] | clearance [8] | Vd [9] | Cmax [10] | AUC(0-t) at 24 h [11] | Tmax [12] | bioavailability [13] | inhibition (INH) (Cytochrome P450 2C19) | inhibition at 40 min, 10 µM (CYP2C19) | inhibition (INH) (Cytochrome P450 2D6) | inhibition (INH) (Cytochrome P450 3A4) | Structure (SMILES) | further results
36.3 nM | 9.88 µM | 76% | 44% | 73% | 31% | 33.3% | < 0.045 | < 0.005 | 330 min | 11.1 mL/min/kg | 5.3 L/kg | 1180 ng/mL | 12400 ng·h/mL | 4 h | 85% | Not Active | 17 to 26% | Not Active | Not Active | CC1(C)Oc2cc(C#Cc3cc(Cl)ccc3F)ccc2-c2[nH]c(-c3c(F)cccc3Cl)nc21 | inhibition (INH) (Cytochrome P450 2C9): Not Active
56.9 nM | > 10 µM | 84% | 83% | 80% | 8.4% | 45.4% | < 0.005 | < 0.005 | 592 min | 3.63 mL/min/kg | 3.11 L/kg | 826 ng/mL | 12600 ng·h/mL | 4 h | 33% | Not Active | 27.2% | Not Active | Not Active | CC1(C)Oc2cc(-c3cccc(OC(F)(F)F)c3)ccc2-c2[nH]c(-c3c(F)cccc3Cl)nc21 | inhibition (INH) (Cytochrome P450 2C9): Not Active
